From ChEMBL document CHEMBL4311977, “Design and synthesis of parthenolide and 5-fluorouracil conjugates as potential anticancer agents against drug resistant hepatocellular carcinoma” (Eur J Med Chem, 2019)
Active and inactive are the calls of the source. The rule behind the calls is not given here.

Experiments:
[1] = test system: Bel7402/5-FU; assay: Induction of apoptosis in human Bel7402/5-FU assessed as apoptotic cells at 0.5 uM incubated for 48 hrs by annexinV-FITC/propidium iodide staining based flow cytometry (reference value: 3.37 +/- 0.47 %)
[2] = test system: Bel7402/5-FU; assay: Induction of apoptosis in human Bel7402/5-FU assessed as apoptotic cells at 1 uM incubated for 48 hrs by annexinV-FITC/propidium iodide staining based flow cytometry (reference value: 3.37 +/- 0.47 %)
[3] = test system: Bel7402/5-FU; assay: Induction of apoptosis in human Bel7402/5-FU assessed as late apoptotic cells at 2.5 uM incubated for 48 hrs by annexinV-FITC/propidium iodide staining based flow cytometry (reference value: 0.268 to 0.945 %)
[4] = test system: Bel7402/5-FU; assay: Antiproliferative activity against human Bel7402/5-FU incubated for 72 hrs by MTT assay; format: functional, cell-based
Summary of the method: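 Bel-7402 and its 5-FU-resistant subline were kept in RPMI-1640 with 10% FBS and 1% penicillin/streptomycin at 37 °C under 5% CO2. Cells were seeded at 5000 per well and left for 12 h, then exposed to a concentration series for 72 h. MTT stock (5 mg/mL) was added for 4 h and the product dissolved in DMSO. OD was read at 570 nm and IC50 obtained by curve fitting.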

[5] = test system: Bel7402/5-FU; assay: Potency index, ratio of parthenolide IC50 to compound IC50 for antiproliferative activity against human Bel7402/5-FU cells; format: functional
[6] = test system: Bel7402/5-FU; assay: Induction of apoptosis in human Bel7402/5-FU cells assessed as upregulation of Bim expression at 0.5 to 5 uM incubated for 24 hrs by Western blot analysis; format: functional, cell-based
Summary of the method: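 Bel-7402/5-FU cells were seeded at 5 × 10⁵ per well and left 12 h, then treated with four concentrations (0.5, 1, 2, 5) for 24 h. Cells were PBS-washed and lysed in RIPA on ice for 30 min, then denatured at 100 °C for 5 min. Lysates went through SDS-PAGE and PVDF transfer, 5% milk blocking for 1 h at room temperature, primary antibodies, and HRP secondary for 2 h at room temperature.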

[7] = test system: Bel7402/5-FU; assay: Induction of apoptosis in human Bel7402/5-FU assessed as early apoptotic cells at 5 uM incubated for 48 hrs by annexinV-FITC/propidium iodide staining based flow cytometry (reference value: 20.1 %)
[8] = Therapeutic index, ratio of IC50 for mouse 3T3 cells to IC50 for human Bel7402 cells; format: toxicity; conditions: mouse 3T3 cells versus human Bel7402 cells, read-out: TI
[9] = test system: Bel7402/5-FU; assay: Induction of apoptosis in human Bel7402/5-FU assessed as viable cells at 2.5 uM incubated for 48 hrs by annexinV-FITC/propidium iodide staining based flow cytometry (reference value: 96.9 to 97.1 %)

In the case of `C=C1C(=O)O[C@H]2[C@H]1CC/C(COC(=O)Cn1cc(F)c(=O)n(Cc3ccc(C(F)(F)F)cc3)c1=O)=C\CC[C@@]1(C)O[C@@H]21`, the Activity [1] is reported as 3.97%, the Activity [2] is reported as 4.9% and the Activity [3] is reported as 4.86%. The IC50 [4] was 2.25 µM, the “Ratio IC50” value [5] was 5.8 and the Activity [6] was “Active”. The Activity [7] was 18.1 - 82.7%, the selectivity ratio [8] was 2.3 and the viability at 2.5 µM [9] was 85.6%.
